From PubChem
Rows were chosen to be rich in hits. Some 0.79% of all compounds tested hit in one or more screens of this group.
bIAP act: intestinal alkaline phosphatase (bovine) activation. actives 0.17% (n = 200,000). purified bovine IAP, CDP-star luminescence, 30 min; stronger effect = higher value; fold of DMSO-control signal, blank-subtracted. activation factor at 20 µM;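 active means activation factor of 2 or more at 20 µM, a signal rise over negative controls twice the positive control's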
mIAP inh: mouse IAP inhibition; purified mouse IAP, CDP-Star luminescence, 30 min; inhibition, % at 10 µM; actives 0.2% (n = 330,000);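 active means inhibition of at least 40% at 10 µM in the primary screen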;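 further: plate controls were DMSO with enzyme for no effect and no enzyme wells for full effect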
hIAP act: human IAP activation; activation factor at 10 µM; purified human IAP, CDP-Star luminescence, 30 min; stronger effect = higher value; 1 = vehicle-only enzyme, 0 = enzyme-free background; actives 0.16% (n = 330,000); P09923;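 active means activation factor of the enzyme at least 2-fold when tested at 20 µM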
Target sequence (P09923 whole entry, looked up): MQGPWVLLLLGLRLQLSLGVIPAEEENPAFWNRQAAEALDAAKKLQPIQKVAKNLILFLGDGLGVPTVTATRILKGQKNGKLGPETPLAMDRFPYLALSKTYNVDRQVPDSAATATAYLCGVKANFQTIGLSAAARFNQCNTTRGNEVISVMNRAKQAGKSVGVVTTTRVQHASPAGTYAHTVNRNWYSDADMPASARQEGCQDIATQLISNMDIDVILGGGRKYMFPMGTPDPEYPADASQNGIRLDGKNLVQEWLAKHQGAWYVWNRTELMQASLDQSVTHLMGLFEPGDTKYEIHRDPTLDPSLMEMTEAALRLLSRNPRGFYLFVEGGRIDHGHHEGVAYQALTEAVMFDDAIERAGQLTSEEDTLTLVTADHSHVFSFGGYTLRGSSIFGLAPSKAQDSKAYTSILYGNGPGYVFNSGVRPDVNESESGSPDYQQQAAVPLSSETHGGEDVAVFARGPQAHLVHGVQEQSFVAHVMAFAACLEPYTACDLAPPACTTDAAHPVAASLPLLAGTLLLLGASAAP
bIAP inh: intestinal alkaline phosphatase (bovine) inhibition; purified bovine IAP, CDP-star luminescence, 30 min; inhibition, % at 20 µM; 190,000 tested, under 10 active; AID 1019;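 active means over 50% inhibition of intestinal alkaline phosphatase at 20 µM in the single-dose screen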
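Incubation: 30 min reaction at room temperature / Material: purified bovine intestinal alkaline phosphatase (IAP) enzyme / Input: enzyme at 1/65,000,000 dilution / Dosing: 20 µM single dose / Signal: CDP-star luminescence signal / Reagent: CDP-star chemiluminescent phosphatase substrate, 30 µM final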
mIAP activ: mouse IAP activation; muIAP, CDP-Star luminescence, 30 min; stronger effect = higher value; 1 = vehicle-only enzyme signal, 0 = enzyme-free wells; activation factor at 10 µM; actives 0.24% (n = 330,000); AID 2805;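 active means activation factor of at least 2 at 20 µM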
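also added = chemiluminescent substrate CDP-Star | test system = mouse IAP enzyme | signal = chemiluminescence readout | compound = DMSO-dissolved test compounds | incubation = 30 min at room temperature | benchmarks = DMSO wells, no-enzyme wells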
hIAP inh: blocks human intestinal alkaline phosphatase; actives 0.12% (n = 330,000); P09923; purified IAP, CDP-Star luminescence, 30 min; inhibition, % at 10 µM; AID 2544;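 active means inhibition reaching a set limit with compound at 10 µM in the primary screen, cut at about 35% in these data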;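 further: plate controls were DMSO wells with enzyme for no effect and no-enzyme buffer wells for full effect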
* hit, by the source's call; i = inactive; . = not tested or not shown.

SMILES	bIAP act	mIAP inh	hIAP act	bIAP inh	mIAP activ	hIAP inh
CC(C)(C)OC(=O)NCCCC[C@@H](C(=O)NCCCCCCCCCCC(=O)N1CCN(C(=O)OC(C)(C)C)CC1)n1cc(CCO)nn1	.	-22.3	0.827	.	1.22	17.3
Cc1ccc(C2(C)NC(=O)N(CC(=O)c3ccc(Cl)s3)C2=O)cc1 (stereo unspecified)	2*	15.0	1.05	-97.2	0.85	-5.5
CC(NC(=O)Nc1ccc(Cl)cc1)C(c1cccs1)N1CCOCC1 (stereo unspecified)	1.2	-137.4	1.19	-20.1	2.37*	-19.4
CC1(NC(=O)Cc2c(F)cccc2Cl)CCS(=O)(=O)C1 (stereo unspecified)	.	6.7	1.03	.	0.933	-2.7
O=C(CN(C(=O)Cn1nnc(-c2ccccc2F)n1)c1cccc2c1CCCC2)NCc1ccccc1	2.2*	-51.1	1.02	-120.7	1.51	-2.5
CC(C)(C)Sc1ccccc1S(=O)(=O)C(C)(C)C	.	3.9	0.865	.	0.961	13.5
COc1ccc2[nH]c3c(c2c1)CCN1C(=O)C(CC(=O)NC/C=C(\C)CCC=C(C)C)C[C@H](C(=O)N2CCCCC2)[C@@]31C (stereo partly specified)	.	-100.1	.	.	2*	.
Cc1noc(C)c1C(=O)Nc1ccc(S(=O)(=O)N2CCC(C)CC2)cc1	.	50.6*	1.12	.	0.494	-11.6
O=C(Nc1cccnc1)Nc1cc(Cl)cc(Cl)c1	1.1	-145.8	1.02	-5.7	2.46*	-1.6
C[C@H](CO)N1C[C@H](C)[C@@H](CN(C)C(=O)Nc2ccc(C(F)(F)F)cc2)Oc2ccc(NC(=O)Nc3ccccc3)cc2C1=O	.	-143.3	1.1	.	2.43*	-9.8
Cn1c(/C=N/Nc2nc3ccccc3[nH]2)nc2ccccc21	0.9	41.8*	1.16	14.3	0.582	-15.8
CC(Cc1cccs1)NC(=O)Nc1ccc(F)cc1 (stereo unspecified)	1	-16.9	0.994	3.2	1.17	0.6
COc1ccc(C(=O)NCN2CCN(c3ccccc3)CC2)cc1OC	.	-9.8	0.95	.	1.1	5.0
Cc1cc(NS(=O)(=O)c2ccc(Nc3nc(-c4ccc(C)c(C)c4)cs3)cc2)no1	0.3	1.1	0.99	.	0.989	1.0
CC(C)(C)c1ccc(-n2ncc3c2CCCC3NC(=O)c2cnccn2)cc1 (stereo unspecified)	.	-1.8	1.06	.	1.02	-5.6
COc1ccc(Cl)cc1NC(=S)NCCSc1ccc(C)cc1	0.8	-159.9	1.28	21.2	2.6*	-28.3
Cc1nn(C)cc1/C=N\NC(=O)c1ccc2c(c1)c(C)c(C)n2Cc1ccccc1	8.3*	-129.7	1.2	i	2.3*	-20.3
O=C(c1cnn2c(C(F)(F)F)cc(-c3ccc(Br)cc3)nc12)N1CCOCC1	1	.	.	-1.0	.	.
O=C1NC(=S)S/C1=C/c1ccc(N2CCOCC2)o1	1	52.9*	0.853	-1.9	0.471	14.7
Cc1cc(C)c(C(=O)CN2C(=O)C(=O)N(C3CCCC3)C2=O)cc1C	.	-6.0	1.03	.	1.06	-3.3
COc1cccc(C(C(=O)NCc2ccccc2)N(C(=O)c2csnn2)C2CC2)c1 (stereo unspecified)	.	3.8	0.981	.	0.962	1.9
Cc1cc(O)c(-c2cc(C(=O)NCc3ccc4c(c3)OCO4)[nH]n2)cc1C	1.6	-29.4	0.859	-56.3	1.29	14.1
O=C(Nc1cccc(-c2cccc(F)c2)c1)C1CCN(Cc2ccc(CO)o2)CC1	.	-107.3	1.02	.	2.07*	-2.3
C=CCN=C(NC#N)SCC(=O)NCc1ccccc1	2.2*	3.8	1.14	-124.0	0.962	-14.4
S=C(NCc1ccccc1)Nc1ccc(Oc2ccccc2)cc1	.	-277.1	1.12	.	3.77*	-11.6
SMILES	bIAP act	mIAP inh	hIAP act	bIAP inh	mIAP activ	hIAP inh
Cc1cccc(OCC(=O)Nc2ncn[nH]2)c1C	.	-2.2	2.03*	.	1.02	-102.6
CCCN(CCC)C(=O)CSc1nc2n[nH]c(C)c2c(=N)n1-c1ccc(OCC)cc1	2.1*	-7.7	0.903	-111.1	1.08	9.7
CCOC(=O)N1N=C(c2ccc(OC)cc2)CC1(O)C(F)(F)F (stereo unspecified)	1.1	9.0	1.19	-7.9	0.91	-19.4
Cc1ccc(N2CCN(C(=O)CCc3nc4ccccc4[nH]3)CC2)c(C)c1	2.7*	-41.2	1.06	-165.8	1.41	-6.0
CCN(Cc1ccccc1)c1ccc(N=Nc2nn(C)c(C)c2[N+](=O)[O-])cc1	0.9	34.0	0.652	5.5	0.66	34.8
Cc1cccc(OCC(=O)Nc2ccncc2)c1C	.	-13.0	1.06	.	1.13	-5.6
C=CCN1C(=O)/C(=C/c2ccc(-c3ccc(F)cc3)o2)SC1=S	.	36.1	0.633	.	0.639	36.7*
NC1=NC2(CCC(c3ccccc3)CC2)n2c(nc3ccccc32)N1 (stereo unspecified)	2.9*	-56.2	1.43	-191.8	1.56	-42.8
CCc1ccc(N(CC(=O)NCc2ccc(F)cc2)C(=O)c2csnn2)cc1	0.9	-0.8	1.06	5.1	1.01	-5.7
Cc1cc2cc(CNC(=S)NCc3ccccc3)ccc2n1C	0.9	-128.7	1.04	6.7	2.29*	-3.7
COc1cc(CNCCc2c[nH]c3ccccc23)ccc1OCc1ccc(F)cc1	2.9*	7.1	0.854	-187.0	0.93	14.6
NC(=S)NN=Cc1ccc(-c2ccc(S(=O)(=O)Nc3ncccn3)cc2)o1	.	42.2*	1.16	.	0.578	-16.1
O=C(COc1ccc(Cl)cc1Br)NC(=O)NCc1ccccc1	6.5*	-4.9	0.893	i	1.05	10.7
COc1ccc(C(=O)Nc2nc3ccccc3[nH]2)cc1OC	2.2*	4.1	0.97	-122.1	0.959	3.0
COc1ccc(/C=N/Nc2cc(=O)n(C)c(=O)n2C)cc1OC	2*	-2.4	1.18	-95.6	1.02	-18.4
N#Cc1ccc(NC(=O)Nc2ccc(Cl)cc2)cc1	0.9	-118.3	0.952	14.2	2.18*	4.8
COc1ccc2nc(SCC(=O)NC(C)c3ccccc3)[nH]c2c1 (stereo unspecified)	.	-10.4	1.04	.	1.1	-4.0
CC[C@]12c3[nH]c4cc(CCC(=O)N(C)C)ccc4c3CCN1C(=O)[C@@H](CC(=O)NC(C)(C)C)C[C@@H]2C(=O)N1CCN(C(=O)C2CC2)CC1	.	-11.3	.	.	1.11	.
CCCNC(=O)c1ccc2c(c1)C1C3CCC(C3)C1C(c1ccccc1)N2 (stereo unspecified)	2*	-46.9	0.988	-96.2	1.47	1.2
